Key:
[1] = organism: Bos taurus; experiment: Activation of actin-stimulated bovine cardiac myosin S1 fragment ATPase activity in sarcomere at 10 uM after 10 mins by spectrophotometric analysis
In short: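 Bovine cardiac S1 myosin with actin thin filament complex at pCa 6.5, in 20 mM Tris HCl pH 7.5, 15 mM KCl, 6 mM MgCl2, 1 mM ATP. Compound at 10 μM, 10 min at room temperature. Stopped with Cytophos reagent; liberated phosphate read at 650 nm. % activity calculated relative to DMSO negative control, blank-corrected.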

[2] = Solubility of the compound in water; format: physicochemical; details: buffer
In short: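 Final solution concentration measured by HPLC against three standards of known concentration.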

[3] = test system: Rattus norvegicus; experiment: Positive inotropic activity in Sprague-Dawley rat heart assessed as ejection fraction at 2 to 16 ug/kg/min for 3 mins by echocardiographic analysis; format: functional
In short: (§1)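 Seven-week-old male Sprague-Dawley rats under 1.5 % isoflurane via nosecone. Drug given through a right internal jugular vein central line. Left ventricular fractional shortening and ejection fraction measured by echocardiography with and without sample, expressed as % increase.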

[4] = test system: Rattus norvegicus; experiment: Positive inotropic activity in Sprague-Dawley rat heart assessed as left ventricle fractional shortening at 2 to 16 ug/kg/min for 3 mins by echocardiographic analysis; format: functional; in short: as §1
[5] = organism: Oryctolagus cuniculus; experiment: Activation of actin-stimulated rabbit psoas skeletal muscle myosin S1 fragment ATPase activity at 100 uM after 10 mins by spectrophotometric analysis
In short: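 Rabbit skeletal S1 myosin with actin thin filament complex at pCa 6.5, in 20 mM Tris HCl pH 7.5, 15 mM KCl, 6 mM MgCl2, 1 mM ATP. Compound at single 100 uM dose, 10 min at room temperature. Cytophos stop; phosphate read at 650 nm. % activity versus blank-corrected DMSO control.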

[6] = organism: Gallus gallus; experiment: Activation of actin-stimulated chicken gizzard smooth muscle myosin S1 fragment ATPase activity at 100 uM after 10 mins by spectrophotometric analysis
In short: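 Chicken gizzard smooth muscle S1 myosin with actin plus tropomyosin at pCa 6.5, in 20 mM Tris HCl pH 7.5, 15 mM KCl, 6 mM MgCl2, 1 mM ATP. Compound at single 100 uM dose, 10 min at room temperature. Cytophos stop; phosphate read at 650 nm. % activity versus blank-corrected DMSO control.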

[7] = test system: Rattus norvegicus; experiment: Positive inotropic activity in Sprague-Dawley rat heart assessed as ejection fraction at 4 ug/kg/min for 3 mins by echocardiographic analysis (reference value: 67.16 to 85.81%); format: functional; in short: as §1
[8] = test system: Rattus norvegicus; experiment: Positive inotropic activity in Sprague-Dawley rat heart assessed as heart rate at 16 ug/kg/min for 3 mins by echocardiographic analysis (reference value: 281 to 347 bpm); format: functional
[9] = test system: Rattus norvegicus; experiment: Positive inotropic activity in Sprague-Dawley rat heart assessed as heart rate at 4 ug/kg/min for 3 mins by echocardiographic analysis (reference value: 281 to 347 bpm); format: functional
[10] = test system: Rattus norvegicus; experiment: Positive inotropic activity in Sprague-Dawley rat heart assessed as left ventricular internal diameter end diastole at 4 ug/kg/min for 3 mins by echocardiographic analysis (reference value: 5.66 to 7.80 mm); format: functional
In short: (§2)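 Male Sprague-Dawley rats, seven weeks old, anaesthetised with 1.5 % isoflurane given by nosecone. Compound infused through the right internal jugular vein, used as a central venous line. Left ventricular dimensions measured by echocardiography.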

[11] = test system: Rattus norvegicus; experiment: Effect on hemodynamic parameters in Sprague-Dawley rat heart assessed as heart rate at 4 ug/kg/min (reference value: 260 to 322 bpm); format: functional
[12] = test system: Rattus norvegicus; experiment: Positive inotropic activity in Sprague-Dawley rat heart assessed as fractional shortening at 8 ug/kg/min for 3 mins by echocardiographic analysis (reference value: 38.60 to 55.81%); format: functional; in short: as §1
[13] = test system: Rattus norvegicus; experiment: Effect on hemodynamic parameters in Sprague-Dawley rat heart assessed as end-systolic pressure at 8 ug/kg/min (reference value: 87.48 to 97.85 mmHg); format: functional
[14] = test system: Rattus norvegicus; experiment: Positive inotropic activity in Sprague-Dawley rat heart assessed as left ventricular posterior wall thickness end systole at 8 ug/kg/min for 3 mins by echocardiographic analysis (reference value: 2.07 to 2.46 mm); format: functional; in short: as §2
[15] = test system: Rattus norvegicus; experiment: Effect on hemodynamic parameters in Sprague-Dawley rat heart assessed as heart rate at 8 ug/kg/min (reference value: 260 to 322 bpm); format: functional
[16] = test system: Rattus norvegicus; experiment: Effect on hemodynamic parameters in Sprague-Dawley rat heart assessed as end-systolic pressure at 4 ug/kg/min (reference value: 94.65 to 97.85 mmHg); format: functional
[17] = test system: Rattus norvegicus; experiment: Positive inotropic activity in Sprague-Dawley rat heart assessed as fractional shortening at 16 ug/kg/min for 3 mins by echocardiographic analysis (reference value: 38.60 to 55.81%); format: functional; in short: as §1
[18] = test system: Rattus norvegicus; experiment: Positive inotropic activity in Sprague-Dawley rat heart assessed as heart rate at 8 ug/kg/min for 3 mins by echocardiographic analysis (reference value: 281 to 347 bpm); format: functional
[19] = test system: Rattus norvegicus; experiment: Positive inotropic activity in Sprague-Dawley rat heart assessed as left ventricular posterior wall thickness end diastole at 4 ug/kg/min for 3 mins by echocardiographic analysis (reference value: 0.88 to 1.54 mm); format: functional; in short: as §2
[20] = test system: Rattus norvegicus; experiment: Positive inotropic activity in Sprague-Dawley rat heart assessed as left ventricular posterior wall thickness end systole at 16 ug/kg/min for 3 mins by echocardiographic analysis (reference value: 2.07 to 2.46 mm); format: functional; in short: as §2
[21] = test system: Rattus norvegicus; experiment: Positive inotropic activity in Sprague-Dawley rat heart assessed as ejection fraction at 16 ug/kg/min for 3 mins by echocardiographic analysis (reference value: 67.16 to 85.81%); format: functional; in short: as §1
[22] = test system: Rattus norvegicus; experiment: Effect on hemodynamic parameters in Sprague-Dawley rat heart assessed as dPdT min at 8 ug/kg/min (reference value: -5462 to -4611 mmHg/s); format: functional
[23] = test system: Rattus norvegicus; experiment: Positive inotropic activity in Sprague-Dawley rat heart assessed as left ventricular internal diameter end diastole at 16 ug/kg/min for 3 mins by echocardiographic analysis (reference value: 5.66 to 7.80 mm); format: functional
[24] = test system: Rattus norvegicus; experiment: Positive inotropic activity in Sprague-Dawley rat heart assessed as left ventricular posterior wall thickness end diastole at 16 ug/kg/min for 3 mins by echocardiographic analysis (reference value: 0.88 to 1.54 mm); format: functional; in short: as §2
[25] = test system: Rattus norvegicus; experiment: Effect on hemodynamic parameters in Sprague-Dawley rat heart assessed as dPdT max at 8 ug/kg/min (reference value: 4162 to 5214 mmHg/s); format: functional
[26] = test system: Rattus norvegicus; experiment: Positive inotropic activity in Sprague-Dawley rat heart assessed as ejection fraction at 8 ug/kg/min for 3 mins by echocardiographic analysis (reference value: 67.16 to 85.81%); format: functional; in short: as §1
[27] = test system: Rattus norvegicus; experiment: Effect on hemodynamic parameters in Sprague-Dawley rat heart assessed as end-diastolic pressure at 8 ug/kg/min (reference value: 7.68 to 9.83 mmHg); format: functional
[28] = test system: Rattus norvegicus; experiment: Effect on hemodynamic parameters in Sprague-Dawley rat heart assessed as dPdT max at 4 ug/kg/min (reference value: 4985 to 5214 mmHg/s); format: functional
[29] = test system: Rattus norvegicus; experiment: Positive inotropic activity in Sprague-Dawley rat heart assessed as fractional shortening at 4 ug/kg/min for 3 mins by echocardiographic analysis (reference value: 38.60 to 55.81%); format: functional; in short: as §1
[30] = test system: Rattus norvegicus; experiment: Effect on hemodynamic parameters in Sprague-Dawley rat heart assessed as dPdT min at 4 ug/kg/min (reference value: -5462 to -4898 mmHg/s); format: functional
[31] = test system: Rattus norvegicus; experiment: Positive inotropic activity in Sprague-Dawley rat heart assessed as left ventricular posterior wall thickness end diastole at 8 ug/kg/min for 3 mins by echocardiographic analysis (reference value: 0.88 to 1.54 mm); format: functional; in short: as §2
[32] = test system: Rattus norvegicus; experiment: Positive inotropic activity in Sprague-Dawley rat heart assessed as left ventricular internal diameter end diastole at 8 ug/kg/min for 3 mins by echocardiographic analysis (reference value: 5.66 to 7.80 mm); format: functional; in short: as §2
[33] = test system: Rattus norvegicus; experiment: Effect on hemodynamic parameters in Sprague-Dawley rat heart assessed as end-diastolic pressure at 4 ug/kg/min (reference value: 7.68 to 9.83 mmHg); format: functional
[34] = test system: Rattus norvegicus; experiment: Positive inotropic activity in Sprague-Dawley rat heart assessed as left ventricular posterior wall thickness end systole at 4 ug/kg/min for 3 mins by echocardiographic analysis (reference value: 2.07 to 2.46 mm); format: functional; in short: as §2

In the case of `O=C(NCCCc1ccccc1)NC1Cc2ccccc2C1`, the Activity [1] is reported as 61.9% and the solubility [2] is reported as “Insoluble”.

`O=C(NCCCc1ccccc1)NCc1ccc2[nH]ccc2c1` gave an Activity [1] of 37.2%.

With `O=C(NCCCc1ccccc1)N1CCCC(c2ccccc2)C1` (centres undefined) the Activity [1] was 35.2%.

Work on `O=C(NCCCc1ccccc1)NCCc1ccccn1` yielded an Activity [1] of 30%.

Work on `O=C(NCCCc1ccccc1)Nc1ccccc1` yielded an Activity [1] of 46.2%.

With `O=C(NCCCc1ccccc1)NCCCc1ccccc1` the Activity [1] was 45.5%.

Work on `O=C(NCCCc1ccccc1)N1CCCCC1c1ccccc1` (centres undefined) yielded an Activity [3] of 9.26%, an Activity [1] of 73% and an Activity [4] of 13.32%.

In the case of `Cc1ccc2c(c1)C(=O)[C@]1(O)CCN(c3ccccc3)C1=N2`, the Activity [5] is reported as -50.7% and the Activity [6] is reported as -35.7%.

With `O=C(NCCCc1ccccc1)NCC1CCOCC1` the Activity [5] was 4.4%, the Activity [3] was 13.1% and the Activity [1] was 81.4%. The Activity [4] was 20.5% and the Activity [6] was 5.1%.

Compound `CC(CCc1ccc(O)cc1)NCCc1ccc(O)c(O)c1` (centres undefined) [DOBUTAMINE] has an Activity [7] of 93.42%, an Activity [8] of 421 bpm and an Activity [9] of 393 bpm. It also gave an Activity [10] of 6.98 mm, an Activity [11] of 270 bpm and an Activity [12] of 75.91%. For the same compound, the Activity [13] was 103.12 mmHg, the Activity [14] was 3.08 mm and the Activity [15] was 309 bpm. For the same compound, the Activity [16] was 96.65 mmHg, the Activity [17] was 82.57% and the Activity [18] was 416 bpm. The Activity [19] was 1.06 mm, the Activity [20] was 3.59 mm and the Activity [21] was 98.65%. It also gave an Activity [22] of -4368 mmHg/s, an Activity [23] of 6.68 mm and an Activity [24] of 1.16 mm. It also gave an Activity [25] of 9314 mmHg/s, an Activity [26] of 96.79% and an Activity [27] of 7.68 mmHg. It also gave an Activity [28] of 6073 mmHg/s, an Activity [29] of 68.11% and an Activity [30] of -4936 mmHg/s. It also gave an Activity [31] of 1.36 mm, an Activity [32] of 6.93 mm and an Activity [33] of 9.38 mmHg. It also gave an Activity [34] of 2.93 mm.

`O=C(NCCCc1ccccc1)NCc1ccco1` showed an Activity [1] of 36.7%.

In the case of `O=C(CCCCc1ccccc1)NCCc1ccccc1`, the Activity [1] is reported as 39.1%.

In the case of `S=C(NCCCc1ccccc1)NCCc1ccccc1`, the Activity [1] is reported as 10.3%.

Compound `c1ccc(CCCCCNCCc2ccccc2)cc1` has an Activity [1] of 1.6%.

`O=C(NCCCCc1ccccc1)NCCN1CCOCC1` showed an Activity [1] of 42.7%.

For `O=C(NCCc1ccccc1)N1CCN(c2ccccc2)CC1`, the Activity [1] was 36.6%.

Compound `CN(CCCc1ccccc1)C(=O)N(C)CCc1ccccc1` has an Activity [3] of 3.41%, an Activity [1] of 72.4% and an Activity [4] of 5.74%.
